The list is not random: actives were taken first. Their share in the collection is about 2.4%.
Rpn11 block: blocks the human proteasome subunit Rpn11; O00487; human 26S proteasome, Ub4-pepOG fluorescence polarization; 20S core pre-blocked with epoxomicin; inhibition, % at 20 µM; 360,000 tested, 0.59% active; AID 588493;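 active means inhibition at 20 µM, scaled to each plate's controls, above about 33%, limit read from the data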
Target sequence (O00487 whole entry, looked up): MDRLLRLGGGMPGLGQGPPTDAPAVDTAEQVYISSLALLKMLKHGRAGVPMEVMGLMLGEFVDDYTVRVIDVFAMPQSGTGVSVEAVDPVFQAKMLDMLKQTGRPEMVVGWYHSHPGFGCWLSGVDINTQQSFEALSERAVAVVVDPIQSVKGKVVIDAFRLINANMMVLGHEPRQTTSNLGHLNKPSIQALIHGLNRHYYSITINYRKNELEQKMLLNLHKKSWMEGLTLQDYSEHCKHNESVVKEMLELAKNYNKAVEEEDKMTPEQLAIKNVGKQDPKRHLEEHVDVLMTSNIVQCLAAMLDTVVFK
PREPL inh: inhibitors of human prolyl oligopeptidase-like enzyme PREPL; Q4J6C6; recombinant PREPL, fluorescence polarization activity-based probe; inhibition, % at 5.96 µM; 320,000 tested, 0.68% active; AID 2751; in the data active means inhibition above about 43%
TbMetRS inhib: blocks T. brucei methionyl-tRNA synthetase activity; purified T. brucei MetRS, ATP depletion, Kinase-Glo luminescence; inhibition, % at 11.9 µM; 360,000 tested, 0.4% active; AID 624268;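 active means inhibition above a per-plate cutoff of the control wells' mean inhibition plus 3 SD, cut at about 5.5% in these data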
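technique = Kinase-Glo luminescence, ATP depletion format | system = purified MetRS (methionyl-tRNA synthetase) enzyme from Trypanosoma brucei | timing = 15 min preincubation, 2 h reaction, all 25 °C | evaluation = percent inhibition versus plate control medians | dosing = single dose, 11.9 µM final nominal, 0.9% final DMSO | also added = substrates ATP, L-methionine and bulk Escherichia coli tRNA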
HNF4A DNA FP: change in binding of human HNF4 alpha to DNA; HNF4a-FITC DNA binding, fluorescence polarization, 1 h; activity change, % at 10 µM; 360,000 tested, 0.3% active; P41235; in the data active means activity change above about 30%, passing the limit was not always enough
Neddylation inh: blocks human cullin neddylation. P61081+Q13564. TR-FRET cullin neddylation, biochemical. AID 651699. 360,000 tested, 0.58% active. inhibition, % at 25 µM; in the data active means inhibition above about 36%
CSN deneddyl inh: inhibitors of human CSN-mediated cullin deneddylation; Q92905; 360,000 tested, 0.38% active; Purified CSN, SCF-Nedd8-OG deneddylation, fluorescence polarization; inhibition, % at 12.5 µM; AID 651999;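 active means pattern-corrected inhibition above about 35%, with an unprinted fluorescence ratio check between 0.5 and 1.5, limit read from the data, passing the limit was not always enough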
Target sequence (Q92905 whole entry, looked up, one chain of several): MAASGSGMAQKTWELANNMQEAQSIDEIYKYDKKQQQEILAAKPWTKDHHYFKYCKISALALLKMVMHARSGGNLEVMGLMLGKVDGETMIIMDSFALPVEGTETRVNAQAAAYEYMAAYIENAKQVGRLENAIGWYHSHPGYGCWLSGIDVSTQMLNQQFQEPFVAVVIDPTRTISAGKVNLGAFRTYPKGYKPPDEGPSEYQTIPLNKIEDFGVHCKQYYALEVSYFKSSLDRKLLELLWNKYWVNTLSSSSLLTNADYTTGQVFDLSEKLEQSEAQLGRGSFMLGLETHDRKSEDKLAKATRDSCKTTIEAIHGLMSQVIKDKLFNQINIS
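Material: human Csn5 produced in HEK293T cells; Input: enzyme 0.24 nM; Reagent: SCFSkp2-Nedd8OG substrate at 10 nM final; Dosing: 12.5 µM compound; Incubation: 90 min reaction at room temperature; Detection: fluorescence polarization of the substrate; Evaluation: % inhibition of substrate cleavage by Csn5; Control set: substrate-only high control, full reaction low control.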
Numbers stand for hits.

Screening NC(=O)C1CCN(C(=O)COc2ccc3c4c(c(=O)oc3c2)CCCC4)CC1 returned Rpn11 block inactive, PREPL inh inactive, TbMetRS inhib inactive, HNF4A DNA FP inactive and CSN deneddyl inh inactive.
For Cc1csc2ncc(C(=O)NCCC(c3ccccc3)c3ccccc3)c(=O)n12 the results were Rpn11 block inactive, PREPL inh inactive, TbMetRS inhib inactive, HNF4A DNA FP inactive, Neddylation inh inactive and CSN deneddyl inh inactive.
Screening OCCNc1nc(Nc2ccc(Br)cc2)nc2ccccc12 returned PREPL inh inactive.
Screening CCOc1cc(/C=N/NC(=O)c2ccc(NC(=O)C3CC3)cc2)ccc1O returned Rpn11 block inactive, PREPL inh inactive, TbMetRS inhib inactive, HNF4A DNA FP inactive, Neddylation inh inactive and CSN deneddyl inh inactive.
`CC(C)(C)c1ccc(OCc2ccc(C(=O)NCc3cccnc3)o2)cc1` gave Rpn11 block inactive, PREPL inh inactive, TbMetRS inhib inactive, HNF4A DNA FP inactive, Neddylation inh inactive and CSN deneddyl inh inactive.
Screening Cc1cc2nc3ccc(N(C)C)cc3nc2cc1N returned Rpn11 block inactive, PREPL inh inactive, TbMetRS inhib inactive, HNF4A DNA FP inactive, Neddylation inh 79 and CSN deneddyl inh inactive.
`Cc1ccc(N=C2NC(=O)/C(=C/c3cn(C)c4ccccc34)S2)cc1C` gave PREPL inh inactive, TbMetRS inhib inactive, HNF4A DNA FP 65.3, Neddylation inh inactive and CSN deneddyl inh inactive.
For CCCCCCc1c(C)c2ccc(OCC(=O)N3CCC[C@H]3C(=O)O)c(C)c2oc1=O the results were Rpn11 block inactive, PREPL inh inactive, TbMetRS inhib inactive, HNF4A DNA FP inactive, Neddylation inh 49.0 and CSN deneddyl inh inactive.
For COc1ccc(C(C(=O)c2ccccc2)c2ccccc2)cc1 (centres undefined) the results were TbMetRS inhib inactive, HNF4A DNA FP inactive, Neddylation inh inactive and CSN deneddyl inh inactive.
CCCC(C(=O)Nc1ccc(S(=O)(=O)Nc2ncccn2)cc1)c1ccccc1 (centres undefined) was read as Rpn11 block inactive, PREPL inh inactive, TbMetRS inhib inactive, HNF4A DNA FP 34, Neddylation inh inactive and CSN deneddyl inh inactive.
`Cc1ccc2ccc(C(Nc3cccc(C(F)(F)F)c3)c3cccnc3)c(O)c2n1` (centres undefined) gave Rpn11 block inactive, PREPL inh inactive, TbMetRS inhib inactive, HNF4A DNA FP inactive, Neddylation inh 48 and CSN deneddyl inh inactive.
O=C(OCc1nc2ccccc2[nH]1)C12CC3CC(CC(C3)C1)C2 was read as Rpn11 block inactive, PREPL inh inactive, TbMetRS inhib 47, HNF4A DNA FP inactive, Neddylation inh inactive and CSN deneddyl inh inactive.
For O=C(NCC(O)c1nc2ccccc2[nH]1)c1cc([N+](=O)[O-])ccc1F (centres undefined) the results were Rpn11 block inactive, TbMetRS inhib inactive, HNF4A DNA FP inactive, Neddylation inh inactive and CSN deneddyl inh inactive.
CCOC(=O)c1cnn2c(C)cc(-c3ccccc3)nc12 was read as Rpn11 block inactive, PREPL inh inactive, TbMetRS inhib inactive, HNF4A DNA FP 53 and CSN deneddyl inh inactive.
`COc1cc(C2C(C#N)=C(N)Oc3n[nH]c(C)c32)ccc1OC(=O)c1ccccc1` (centres undefined) gave Rpn11 block inactive, PREPL inh 61, TbMetRS inhib inactive, HNF4A DNA FP inactive, Neddylation inh inactive and CSN deneddyl inh inactive.
Screening COc1ccc(NC(=O)CSc2ccc3c(c2)OCCO3)cc1S(N)(=O)=O returned Rpn11 block inactive, PREPL inh inactive, TbMetRS inhib inactive, HNF4A DNA FP inactive, Neddylation inh inactive and CSN deneddyl inh inactive.
`O=C(Nc1ccccc1C(F)(F)F)NC1(C(=O)N2CCOCC2)CCCCC1` gave TbMetRS inhib inactive, HNF4A DNA FP inactive, Neddylation inh inactive and CSN deneddyl inh 43.
O=C(c1[nH]c(C(F)(F)F)nc1-c1ccccc1)N1CCN(Cc2c(F)cccc2Cl)CC1 was read as Rpn11 block inactive, TbMetRS inhib inactive, HNF4A DNA FP inactive, Neddylation inh inactive and CSN deneddyl inh inactive.
c1ccc(CCNc2nc(-c3cccnc3)cs2)cc1 was read as Rpn11 block inactive, PREPL inh 48.7, TbMetRS inhib inactive, HNF4A DNA FP inactive, Neddylation inh inactive and CSN deneddyl inh inactive.
Screening Cc1nc2ccccc2n1C(c1cccnc1)c1nc2ccccc2[nH]1 (centres undefined) returned TbMetRS inhib inactive, HNF4A DNA FP inactive, Neddylation inh inactive and CSN deneddyl inh inactive.
For CN1/C(=C/C=C/c2n(C)c3cc([N+](=O)[O-])c([N+](=O)[O-])cc3[n+]2C)C(C)(C)c2ccccc21 the results were Rpn11 block inactive, TbMetRS inhib inactive, HNF4A DNA FP 95, Neddylation inh inactive and CSN deneddyl inh inactive.
For CN1CCN(NC(=O)c2cn(-c3ccccc3)nc2-c2cccs2)CC1 the results were Rpn11 block inactive, PREPL inh inactive, TbMetRS inhib inactive, HNF4A DNA FP inactive, Neddylation inh inactive and CSN deneddyl inh inactive.
Screening CCOC(=O)c1cc2c(=O)n3ccccc3nc2n(Cc2ccc(Cl)cc2)c1=N returned TbMetRS inhib inactive, HNF4A DNA FP inactive, Neddylation inh inactive and CSN deneddyl inh 42.
Screening COc1ccc(/C(C)=N/NC(=O)c2ccncc2)cc1 returned Rpn11 block inactive, PREPL inh inactive, TbMetRS inhib inactive, HNF4A DNA FP inactive, Neddylation inh inactive and CSN deneddyl inh inactive.
O=c1[nH]cc(N=Cc2cc(Cl)cc(Cl)c2O)c(=O)[nH]1 was read as Rpn11 block inactive, PREPL inh inactive, TbMetRS inhib inactive, HNF4A DNA FP inactive, Neddylation inh 41.6 and CSN deneddyl inh inactive.
COc1ccc(-c2cc(=O)oc3c(C)c(OCC(=O)Nc4cccnc4)ccc23)cc1 was read as Rpn11 block inactive, PREPL inh inactive, TbMetRS inhib inactive, HNF4A DNA FP inactive, Neddylation inh inactive and CSN deneddyl inh 90.
For OCC(Cc1ccccc1)Nc1c2ccccc2nc2ccccc12 (centres undefined) the results were Rpn11 block inactive, PREPL inh inactive, TbMetRS inhib inactive, HNF4A DNA FP inactive, Neddylation inh 43.5 and CSN deneddyl inh inactive.
For c1ccc(-c2csc3ncnc(N4CCN(Cc5ccc6c(c5)OCO6)CC4)c23)cc1 the results were Rpn11 block inactive, PREPL inh inactive, TbMetRS inhib inactive, HNF4A DNA FP inactive, Neddylation inh inactive and CSN deneddyl inh inactive.
`CCN1CCN(S(=O)(=O)c2ccc3c4c(cccc24)C(=O)N3CC)CC1` gave Rpn11 block inactive, PREPL inh inactive, TbMetRS inhib inactive, HNF4A DNA FP inactive, Neddylation inh 58 and CSN deneddyl inh inactive.

Screens from PubChem BioAssay.
